Measured values taken from ChEMBL document CHEMBL1671620, “Mutations in the fks1 gene in Candida albicans, C. tropicalis, and C. krusei correlate with elevated caspofungin MICs uncovered in AM3 medium using the method of the European Committee on Antibiotic Susceptibility Testing” (2008).
Values after ≈ are worked out from the molar mass of the structure shown.

Assays:
[1] = system: Candida albicans; test: Antifungal activity against Candida albicans isolate 6 expressing wild type 1,3-beta-glucan synthase grown on RPMI media after 24 hrs by EUCAST microdilution method; conditions: isolate 6, 24 h
[2] = system: Candida albicans; test: Antifungal activity against Candida albicans isolate 10 expressing wild type 1,3-beta-glucan synthase grown on AM3 media after 48 hrs by EUCAST microdilution method; format: functional; conditions: isolate 10, 24 h, in the assay text read “after 24 hrs” for “after 48 hrs”
In short: (§1)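 EUCAST (AFST-EUCAST) broth microdilution with caspofungin at 0.015 to 8 μg/ml final, in AM3 with glucose added to 2% final. Final inoculum was 10⁵ yeast cells/ml, with microplates prepared in batches and stored at −20°C. Plates were incubated at 35°C in humid ambient air and read spectrophotometrically after shaking at 24 h and 48 h. MIC was ≥50% growth reduction versus drug-free well; 90% end point also read at both times.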

[3] = system: Candida albicans; test: Antifungal activity against Candida albicans isolate 1 expressing wild type 1,3-beta-glucan synthase grown on RPMI media after 24 hrs by EUCAST microdilution method; conditions: isolate 1, 24 h
[4] = system: Candida albicans; test: Antifungal activity against Candida albicans isolate 2 expressing wild type 1,3-beta-glucan synthase grown on AM3 media after 48 hrs by EUCAST microdilution method; format: functional; conditions: isolate 2, 24 h, in the assay text read “24 hrs” for “48 hrs”
In short: as §1

[5] = system: Candida albicans; test: Antifungal activity against Candida albicans isolate 15 expressing wild type 1,3-beta-glucan synthase grown on RPMI media after 24 hrs by EUCAST microdilution method; conditions: isolate 15, 24 h
[6] = system: Candida albicans; test: Antifungal activity against Candida albicans isolate 9 expressing wild type 1,3-beta-glucan synthase grown on AM3 media after 48 hrs by EUCAST microdilution method; format: functional; conditions: isolate 9, 24 h, in the assay text read “after 24 hrs” for “after 48 hrs”
In short: as §1

[7] = system: Candida tropicalis; test: Antifungal activity against Candida tropicalis isolate 2 harboring 1,3-beta-glucan synthase HS1 point mutant grown on AM3 media after 24 hrs by EUCAST microdilution method; conditions: isolate 2, 24 h
[8] = system: Candida albicans; test: Antifungal activity against Candida albicans isolate 3 expressing wild type 1,3-beta-glucan synthase grown on RPMI media after 24 hrs by EUCAST microdilution method; conditions: isolate 3, 24 h
[9] = system: Candida albicans; test: Antifungal activity against Candida albicans isolate 20 harboring 1,3-beta-glucan synthase HS1 point mutant grown on RPMI media after 24 hrs by EUCAST microdilution method; conditions: isolate 20, 24 h
[10] = system: Candida tropicalis; test: Antifungal activity against Candida tropicalis isolate 1 expressing wild type 1,3-beta-glucan synthase grown on RPMI media after 24 hrs by EUCAST microdilution method; conditions: isolate 1, 24 h
[11] = system: Candida albicans; test: Antifungal activity against Candida albicans isolate 19 harboring 1,3-beta-glucan synthase HS1 point mutant grown on RPMI media after 24 hrs by EUCAST microdilution method; conditions: isolate 19, 24 h
[12] = system: Candida albicans; test: Antifungal activity against Candida albicans isolate 23 harboring 1,3-beta-glucan synthase HS2 point mutant grown on AM3 media after 24 hrs by EUCAST microdilution method; conditions: isolate 23, 24 h
[13] = system: Candida albicans; test: Antifungal activity against Candida albicans isolate 8 expressing wild type 1,3-beta-glucan synthase grown on AM3 media after 48 hrs by EUCAST microdilution method; format: functional; conditions: isolate 8, 24 h, in the assay text read “after 24 hrs” for “after 48 hrs”
In short: as §1

[14] = system: Candida albicans; test: Antifungal activity against Candida albicans isolate 11 expressing wild type 1,3-beta-glucan synthase grown on AM3 media after 48 hrs by EUCAST microdilution method; format: functional; conditions: isolate 11, 24 h, in the assay text read “after 24 hrs” for “after 48 hrs”
In short: as §1

[15] = system: Candida albicans; test: Antifungal activity against Candida albicans isolate 22 harboring 1,3-beta-glucan synthase HS1 point mutant grown on AM3 media after 24 hrs by EUCAST microdilution method; conditions: isolate 22, 24 h
[16] = system: Candida albicans; test: Antifungal activity against Candida albicans isolate 7 expressing wild type 1,3-beta-glucan synthase grown on RPMI media after 24 hrs by EUCAST microdilution method; conditions: isolate 7, 24 h
[17] = system: Candida tropicalis; test: Antifungal activity against Candida tropicalis ATCC 750 expressing wild type 1,3-beta-glucan synthase grown on AM3 media after 48 hrs by EUCAST microdilution method; format: functional; conditions: ATCC 750, 24 h, in the assay text read “24 hrs” for “48 hrs”
In short: as §1

[18] = system: Pichia kudriavzevii; test: Antifungal activity against Candida krusei ATCC 6258 expressing wild type 1,3-beta-glucan synthase grown on AM3 media after 48 hrs by EUCAST microdilution method; format: functional; conditions: ATCC 6258, 24 h, in the assay text read “after 24 hrs” for “after 48 hrs”
In short: as §1

[19] = system: Candida tropicalis; test: Antifungal activity against Candida tropicalis isolate 2 harboring 1,3-beta-glucan synthase HS1 point mutant grown on RPMI media after 24 hrs by EUCAST microdilution method; conditions: isolate 2, 24 h
[20] = system: Candida albicans; test: Antifungal activity against Candida albicans isolate 18 expressing wild type 1,3-beta-glucan synthase grown on AM3 media after 24 hrs by EUCAST microdilution method; conditions: isolate 18, 24 h
[21] = system: Candida albicans; test: Antifungal activity against Candida albicans isolate 2 expressing wild type 1,3-beta-glucan synthase grown on RPMI media after 24 hrs by EUCAST microdilution method; conditions: isolate 2, 24 h
[22] = system: Pichia kudriavzevii; test: Antifungal activity against Candida krusei isolate 1 harboring 1,3-beta-glucan synthase HS1 point mutant grown on RPMI media after 24 hrs by EUCAST microdilution method; conditions: isolate 1, 24 h
[23] = system: Pichia kudriavzevii; test: Antifungal activity against Candida krusei ATCC 6258 expressing wild type 1,3-beta-glucan synthase grown on RPMI media after 24 hrs by EUCAST microdilution method; conditions: ATCC 6258, 24 h
[24] = system: Candida albicans; test: Antifungal activity against Candida albicans isolate 7 expressing wild type 1,3-beta-glucan synthase grown on AM3 media after 48 hrs by EUCAST microdilution method; format: functional; conditions: isolate 7, 24 h, in the assay text read “after 24 hrs” for “after 48 hrs”
In short: as §1

[25] = system: Candida albicans; test: Antifungal activity against Candida albicans isolate 25 expressing wild type 1,3-beta-glucan synthase grown on RPMI media after 24 hrs by EUCAST microdilution method; conditions: isolate 25, 24 h
[26] = system: Candida tropicalis; test: Antifungal activity against Candida tropicalis isolate 1 expressing wild type 1,3-beta-glucan synthase grown on AM3 media after 48 hrs by EUCAST microdilution method; format: functional; conditions: isolate 1, 24 h, in the assay text read “24 hrs” for “48 hrs”
In short: as §1

[27] = system: Candida albicans; test: Antifungal activity against Candida albicans isolate 9 expressing wild type 1,3-beta-glucan synthase grown on RPMI media after 24 hrs by EUCAST microdilution method; conditions: isolate 9, 24 h

CC[C@H](C)C[C@H](C)CCCCCCCCC(=O)N[C@H]1C[C@@H](O)[C@@H](NCCN)NC(=O)[C@@H]2[C@@H](O)CCN2C(=O)[C@H]([C@H](O)CCN)NC(=O)[C@H]([C@H](O)[C@@H](O)c2ccc(O)cc2)NC(=O)[C@@H]2C[C@@H](O)CN2C(=O)[C@H]([C@@H](C)O)NC1=O [CASPOFUNGIN]
MIC [1]: 0.5 µg/mL (≈ 0.457 µM)
MIC [2]: 0.06 µg/mL (≈ 0.0549 µM)
MIC [3]: 0.25 µg/mL (≈ 0.229 µM)
MIC [4]: 0.03 µg/mL (≈ 0.0274 µM)
MIC [5]: 0.25 µg/mL (≈ 0.229 µM)
MIC [6]: 0.03 µg/mL (≈ 0.0274 µM)
MIC [7]: 1 µg/mL (≈ 0.915 µM)
MIC [8]: 0.25 µg/mL (≈ 0.229 µM)
MIC [9]: 2 µg/mL (≈ 1.83 µM)
MIC [10]: 2 µg/mL (≈ 1.83 µM)
MIC [11]: 1 µg/mL (≈ 0.915 µM)
MIC [12]: 0.5 µg/mL (≈ 0.457 µM)
MIC [13]: 0.03 µg/mL (≈ 0.0274 µM)
MIC [14]: 0.03 µg/mL (≈ 0.0274 µM)
MIC [15]: 1 µg/mL (≈ 0.915 µM)
MIC [16]: 0.5 µg/mL (≈ 0.457 µM)
MIC [17]: 0.06 µg/mL (≈ 0.0549 µM)
MIC [18]: 0.06 µg/mL (≈ 0.0549 µM)
MIC [19]: 2 µg/mL (≈ 1.83 µM)
MIC [20]: 0.015 µg/mL (≈ 0.0137 µM)
MIC [21]: 0.25 µg/mL (≈ 0.229 µM)
MIC [22]: 8 µg/mL (≈ 7.32 µM)
MIC [23]: 1 µg/mL (≈ 0.915 µM)
MIC [24]: 0.06 µg/mL (≈ 0.0549 µM)
MIC [25]: 0.25 µg/mL (≈ 0.229 µM)
MIC [26]: 0.06 µg/mL (≈ 0.0549 µM)
MIC [27]: 0.5 µg/mL (≈ 0.457 µM)
